Results: publication PMC3102230 (Chemistry & biology, 2011)
Where two headings read alike, the source gives them in different places.

Legend:
E. coli EF4 = assay: Malachite green rdGTPase assay, EF4; type: biochemical; details: for effect on rdGTPase activity of EF4: E. coli 70S ribosomes, 1 μM ThS or 5 μM MiC (Figure 2C); for effect on rdGTPase activity of EF4, ribosomes lacking L7/L12: E. coli 70SΔL7/L12 ribosomes, 12 hours at 20 °C (Figure 2H)
POST complex = assay: EF4-mediated back-translocation assay; type: biochemical, E. coli; details: 5 μM Evn
Method in brief: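 POST complex formed from initiation and ternary complexes plus EF-G (0.2:1 to ribosomes) and 1 mM GTP, 37 °C, 10 min, then sucrose-cushion purified. 0.1 μM POST premixed with 0.15 μM tRNAfMet was stopped-flow mixed with 3 μM EF4, 0.5 mM GDPNP and test compound at 0–5 μM (final). Proflavin excitation 460 nm, 495 nm long-pass. Traces fit to a three-step back-translocation kinetic model.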

PRE complex = assay: EF-G catalysed translocation assay; type: biochemical; details: 10 μM Evn, E. coli fMetPhe-tRNAPhe(Prf16/20)
Method in brief: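 Initiation complex: ribosomes (2 μM), MFK mRNA (8 μM), IF1/IF2/IF3 (3 μM each), 1 mM GTP, [35S]fMet-tRNAfMet (3 μM), 25 min, buffer A pH 7.5, 37 °C. Combined with EF-Tu ternary complex for 45 sec. PRE complex sucrose-cushion purified (20 mM Mg2+). 0.1 μM PRE ± test compound stopped-flow mixed with 5 μM EF-G, 1 mM GTP. Proflavin excitation 460 nm, 495 nm long-pass. Double-exponential fits.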

S. faecalis TetM = assay: Malachite green rdGTPase assay, TetM; type: biochemical; details: for effect on rdGTPase activity of TetM: E. coli 70S ribosomes, 1 μM ThS or 5 μM MiC (Figure 2B)
[1] = tested on: E. coli lysate-based system; assay: In vitro coupled transcription-translation assay; type: biochemical; details: read-out: IC50, in vitro transcription-translation (synthesis of GFP); E. coli in vitro coupled transcription-translation system (Figure S3)
Method in brief: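 Coupled transcription-translation in an E. coli lysate-based system, run with or without test compound. GFP fluorescence was scanned with a blue laser module, and the images were quantified.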

[2] = tested on: IF2-dependent 70SIC formation; assay: IF2-dependent 70SIC formation light scattering assay; type: biochemical, E. coli
Method in brief: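 Stopped-flow light scattering at 436 nm excitation with a 455 nm cut-off filter. It was premixed with test compound (0–5 μM), then rapidly mixed with 0.3 μM 50S subunits. All concentrations are final after mixing.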

Tet(O) = assay: rdGTPase assay, Tet; type: biochemical; details: data not shown
E. coli EF-GΔG′ = assay: Malachite green rdGTPase assay, EF-GΔG′; type: biochemical
E. coli BipA = assay: Malachite green rdGTPase assay, BipA; type: biochemical; details: for effect on rdGTPase activity of BipA: E. coli 70S ribosomes, 1 μM ThS or 5 μM MiC (Figure 2D); for effect on rdGTPase activity of BipA, ribosomes lacking L7/L12: E. coli 70SΔL7/L12 ribosomes, 12 hours at 20 °C (Figure 2I)
E. coli EF-G = assay: Malachite green ribosome-dependent GTPase; type: biochemical; details: for effect on rdGTPase activity of EF-G, ribosomes lacking L7/L12: E. coli 70SΔL7/L12 ribosomes, 12 hours at 20 °C (Figure 2G)
[3] = E. coli 70S ribosomes, 1 μM ThS or 5 μM MiC (Figure 2F)
[4] = E. coli 70S ribosomes, 1 μM ThS or 5 μM MiC (Figure 2A)

Row | SMILES | IC50 [1] [µM] | effect on rdGTPase activity of EF4 (E. coli EF4) | effect on rdGTPase activity of EF4, ribosomes lacking L7/L12 (E. coli EF4) | effect on rdGTPase activity of TetM (S. faecalis TetM) | effect on rdGTPase activity of EF-GΔG′ (E. coli EF-GΔG′; [3]) | effect on rdGTPase activity of BipA (E. coli BipA) | effect on rdGTPase activity of BipA, ribosomes lacking L7/L12 (E. coli BipA) | effect on rdGTPase activity of EF-G (E. coli EF-G; [4]) | effect on rdGTPase activity of EF-G, ribosomes lacking L7/L12 (E. coli EF-G) | also measured
1 | COC[C@H]1O[C@@H](O[C@@H]2OC[C@@H]3O[C@@]4(OC[C@@H](OC(=O)c5c(C)cc(O)cc5O)[C@@H]5OCO[C@H]54)O[C@H]3[C@H]2O)[C@@H](OC)[C@@H](O)[C@@H]1O[C@@H]1O[C@H](C)[C@H](OC)[C@H](O[C@@H]2O[C@H](C)[C@H]3O[C@]4(C[C@@H](O)[C@H](O[C@H]5C[C@@H](O[C@H]6C[C@](C)([N+](=O)[O-])[C@@H](OC)[C@H](C)O6)[C@H](OC(=O)c6c(C)c(Cl)c(O)c(Cl)c6OC)[C@@H](C)O5)[C@@H](C)O4)O[C@]3(C)[C@@H]2O)[C@H]1O [Evn, evernimicin] | ~2 | – | – | – | – | – | – | – | – | IC50 (E. coli EF4; read-out: IC50, inhibition of EF4 rdGTPase, E. coli 70S ribosomes (Figure 5F)): ~3 µM; effect on EF4-catalyzed component of back-translocation (POST complex): completely abolished; effect on rdGTPase activity of IF2 (E. coli IF2; increasing concentrations of Evn (Figure 5A)): strongly inhibits; IC50 (E. coli IF2; read-out: IC50, inhibition of IF2 rdGTPase, E. coli 70S ribosomes (Figure 5A)): ~7 µM; apparent rate constant of translocation, Step 2 (PRE complex; control 1.3 ± 0.1 s^−1): 3.5 ± 0.2 s⁻¹; apparent rate constant of translocation, Step 1 (PRE complex; control 20.7 ± 0.6 s^−1): 28.1 ± 0.7 s⁻¹; effect on rdGTPase activity of Tet(M) (S. faecalis TetM; increasing concentrations of Evn (Figure 5D)): little or no effect; effect on IF2-dependent light scattering (70SIC formation) ([2]; 5 μM Evn): almost all IF2-dependent light scattering was abolished; Ki ([2]; read-out: apparent Ki for inhibition of IF2-dependent 70SIC formation, reciprocal of IF2-dependent light scattering increase at 1 sec vs. Evn concentration): 1.8 ± 0.2 µM; effect on rdGTPase of Tet(O) (Tet(O)): does not inhibit; effect on rdGTPase activity of EF-GΔG′ (E. coli EF-GΔG′; increasing concentrations of Evn (Figure 5C)): little or no effect; IC50 (E. coli BipA; read-out: IC50, inhibition of BipA rdGTPase, E. coli 70S ribosomes (Figure 5E)): ~20 µM; effect on rdGTPase activity of EF-G (E. coli EF-G; increasing concentrations of Evn (Figure 5B)): little or no effect
2 | C/C=C(\NC(=O)c1csc(-c2csc(-c3ccc4c(n3)-c3csc(n3)[C@H]([C@@H](C)O)NC(=O)c3csc(n3)[C@H](C(C)C)NC(=O)c3csc(n3)/C(=C/C)NC(=O)[C@H]([C@@H](C)O)NC(=O)c3csc-4n3)n2)n1)C(=O)NC[C@@H](C)O [MiC, micrococcin] | ~3 | inhibited | inhibited | inhibited | inhibit, rather than stimulate | inhibited | inhibited | enhanced | inhibited | –
3 | C=C(NC(=O)C(=C)NC(=O)c1csc(C2=N[C@@H]3c4csc(n4)[C@H]4NC(=O)c5csc(n5)[C@H]([C@](C)(O)[C@@H](C)O)NC(=O)[C@H]5CSC(=N5)/C(=C/C)NC(=O)[C@H]([C@@H](C)O)NC(=O)c5csc(n5)[C@]3(CC2)NC(=O)[C@H](C)NC(=O)C(=C)NC(=O)[C@H](C)NC(=O)[C@H]([C@@H](C)CC)N[C@@H]2C=Cc3c([C@H](C)O)cc(nc3[C@H]2O)C(=O)O[C@@H]4C)n1)C(N)=O [ThS, thiostrepton] | ~3 | inhibited | inhibited | inhibited | inhibited | inhibited | inhibited | inhibited | inhibited | effect on rdGTPase activity of IF2 (E. coli IF2; E. coli 70S ribosomes, 1 μM ThS or 5 μM MiC (Figure 2E)): inhibited
